# Measurements of several laboratories.
# Compare with care: the assays were run in different laboratories.
# Observed: enzyme activity
# Action: inhibitor
# BMP2K: BMP-2-inducible protein kinase (BMP2K, Homo sapiens, UniProt Q9NSY1)
# murC: UDP-N-acetylmuramate--L-alanine ligase (murC, Escherichia coli K-12, UniProt P17952)
# ACVR2B: Activin receptor type-2B (ACVR2B, Homo sapiens, UniProt Q13705)
# COQ8B: Atypical kinase COQ8B, mitochondrial (COQ8B, Homo sapiens, UniProt Q96D53)
target,technique,tested at,remaining activity [%],SMILES
BMP2K,radiometric,1 µM,104,Cc1nn(CC(F)(F)F)cc1Nc1nccc(NCCc2cnc[nH]2)n1
murC,absorbance,50 µM,55,O=[N+]([O-])c1ccccc1S(=O)(=O)Oc1ccccc1C=NNS(=O)(=O)c1ccc2ccccc2c1
ACVR2B,radiometric,1 µM,46,CC(C)(C)c1nc(-c2cccc(NS(=O)(=O)c3c(F)cccc3F)c2F)c(-c2ccnc(N)n2)s1
"Rho-associated protein kinase 2 (ROCK2, Homo sapiens, UniProt O75116)",,50 nM,38,CCCOc1ccc(OC)c(F)c1C(=O)c1ccc(C(=O)N[C@@H]2CNC[C@H]2NC(=O)c2ccc3[nH]ncc3c2)cc1
ACVR2B,radiometric,1 µM,88,CC(C)(C)c1nc2c(s1)c1nc(N)ncc1c1ccc(NS(=O)(=O)c3c(F)cccc3F)c(F)c12
BMP2K,radiometric,1 µM,101,Cc1nn(CC(F)(F)F)cc1Nc1nccc(NCCCNC(=O)C2CCC2)n1
murC,absorbance,50 µM,58,O=[N+]([O-])c1cccc(COc2cccc(C=NNS(=O)(=O)c3ccc4ccccc4c3)c2)c1
COQ8B,,23.5 nM,89,Cc1ccc(C(=O)Nc2ccc(CN3CCN(C)CC3)c(C(F)(F)F)c2)cc1C#Cc1cnc2cccnn12
murC,absorbance,50 µM,65,O=[N+]([O-])c1cccc(S(=O)(=O)Oc2ccccc2C=NNS(=O)(=O)c2ccc3ccccc3c2)c1
BMP2K,radiometric,1 µM,1,Brc1cnc(Nc2cccc(CN3CCOCC3)c2)nc1NCCc1c[nH]cn1
"MAPK/MAK/MRK overlapping kinase (MOK, Homo sapiens, UniProt Q9UQ07)",,1 µM,102,COc1cc(Cl)c(C(=O)N[C@@H](CN[C@H]2CC[C@@H](N)CC2)Cc2ccc(C#N)cc2)cc1-c1ccc(CN[C@H](C)c2ccc(C)cc2)o1
murC,absorbance,100 µM,75,O=[N+]([O-])c1ccc(S(=O)(=O)Oc2ccccc2C=NNS(=O)(=O)c2ccc3ccccc3c2)cc1
BMP2K,radiometric,1 µM,86,Cc1nn(CC(F)(F)F)cc1Nc1nccc(NCc2ccc(S(N)(=O)=O)cc2)n1
COQ8B,,20 µM,24,Nc1ncnc2occ(-c3ccc(NC(=O)Nc4cc(C(F)(F)F)ccc4F)cc3)c12
BMP2K,radiometric,1 µM,68,NS(=O)(=O)c1ccc(CNc2nc(Nc3cccc(CN4CCOCC4)c3)ncc2C2CC2)cc1
murC,absorbance,100 µM,51,O=C(Nc1ccccc1C=NNS(=O)(=O)c1ccc2ccccc2c1)c1cc([N+](=O)[O-])cc([N+](=O)[O-])c1
